Measurements taken from ChEMBL document CHEMBL5329210, “Novel piperazine-1,2,3-triazole leads for the potential treatment of pancreatic cancer” (RSC Med Chem, 2023).

Columns and labels:
HT-29 [1] = assay: Inhibition of cell growth of human HT-29 cells at 25 uM measured after 72 hrs by MTT assay relative to control; conditions: HT-29, 72 h
BE(2)-C [2] = assay: Inhibition of cell growth of human BE2C cells at 25 uM measured after 72 hrs by MTT assay relative to control
A-431 = assay: Inhibition of cell growth of human A-431 cells at 25 uM measured after 72 hrs by MTT assay relative to control; conditions: A-431, 72 h
MIA PaCa-2 [3] = assay: Inhibition of cell growth of human MIA PaCa-2 cells at 25 uM measured after 72 hrs by CCK8 assay relative to control; type: functional
Summary of the method: (§1)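 Single 25 μM exposure, read by CCK-8, n = 3, relative to control. Seeding was 3×10^3/well for MiaPaCa2, 7×10^3/well for BxPC3 (in RPMI-1640/10% FBS) and 1×10^4/well for HPDE (in KSFM with rEGF/BPE). After 24 h attachment, cells were exposed for 72 h. CCK-8 was then incubated for 1 h, and A450 minus A650 was compared with 0.5% DMSO.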

[4] = Inhibition of cell growth of human MCF-10A cells at 25 uM measured after 72 hrs by MTT assay relative to control
U-87 MG = assay: Inhibition of cell growth of human U87 cells at 25 uM measured after 72 hrs by MTT assay relative to control
A2780 [5] = assay: Inhibition of cell growth of human A2780 cells at 25 uM measured after 72 hrs by MTT assay relative to control; conditions: A2780, 72 h
DU-145 = assay: Inhibition of cell growth of human DU-145 cells at 25 uM measured after 72 hrs by MTT assay relative to control; conditions: DU-145, 72 h
[6] = Inhibition of cell growth of human SJG2 cells at 25 uM measured after 72 hrs by MTT assay relative to control; conditions: SJ-G2, 72 h
MCF7 [7] = assay: Inhibition of cell growth of human MCF7 cells at 25 uM measured after 72 hrs by MTT assay relative to control; conditions: MCF7, 72 h
NCI-H460 = assay: Inhibition of cell growth of human NCI-H460 cells at 25 uM measured after 72 hrs by MTT assay relative to control; conditions: NCI-H460, 72 h
HPAC = assay: Inhibition of cell growth of human HPAC cells at 25 uM measured after 72 hrs by MTT assay relative to control; type: functional
Summary of the method: (§2)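 MTT read-out. Cancer lines were grown in DMEM with 10% FBS, glutamine and antibiotics. MCF10A was grown in DMEM:F12 with 5% horse serum, EGF, hydrocortisone, cholera toxin and insulin. Cells were plated in duplicate at 2500–4000/well, and drug was added 24 h later. After 72 h, absorbance was read at 540 nm. Single-point lines used 25 μM. GI50 is 50% growth inhibition versus untreated control. n = 3.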

Capan-2 = assay: Inhibition of cell growth of human Capan-2 cells at 25 uM measured after 72 hrs by MTT assay relative to control; type: functional
Summary of the method: as §2

[8] = Inhibition of cell growth of human MCF-10A cells at 25 uM measured after 72 hrs by MTT assay relative to control; type: toxicity, cell-based
Summary of the method: as §2

BXPC-3 [9] = assay: Inhibition of cell growth of human BXPC-3 cells at 25 uM measured after 72 hrs by MTT assay relative to control; type: functional
Summary of the method: as §2

BE(2)-C [10] = assay: Inhibition of cell growth of human BE2C cells at 25 uM measured after 72 hrs by MTT assay relative to control; type: functional
Summary of the method: as §2

MIA PaCa-2 [11] = assay: Inhibition of cell growth of human MIA PaCa-2 cells at 25 uM measured after 72 hrs by MTT assay relative to control; type: functional
Summary of the method: as §2

HT-29 [12] = assay: Inhibition of cell growth of human HT-29 cells at 25 uM measured after 72 hrs by MTT assay relative to control; type: functional
Summary of the method: as §2

MCF7 [13] = assay: Inhibition of cell growth of human MCF7 cells at 25 uM measured after 72 hrs by MTT assay relative to control; type: functional
Summary of the method: as §2

PANC-1 = assay: Inhibition of cell growth of human PANC-1 cells at 25 uM measured after 72 hrs by MTT assay relative to control; type: functional
Summary of the method: as §2

ASPC1 = assay: Inhibition of cell growth of human ASPC1 cells at 25 uM measured after 72 hrs by MTT assay relative to control; type: functional
Summary of the method: as §2

A2780 [14] = assay: Inhibition of cell growth of human A2780 cells at 25 uM measured after 72 hrs by MTT assay relative to control; type: functional
Summary of the method: as §2

BXPC-3 [15] = assay: Inhibition of cell growth of human BXPC-3 cells at 25 uM measured after 72 hrs by CCK8 assay relative to control; type: functional
Summary of the method: as §1

[16] = Inhibition of cell growth of human HPDE cells at 25 uM measured after 72 hrs by CCK8 assay relative to control; type: toxicity, cell-based
Summary of the method: as §1

SMILES | inhibition at 25 µM (HT-29 [1]) | inhibition at 25 µM (BE(2)-C [2]) | inhibition at 25 µM (A-431) | inhibition at 25 µM (MIA PaCa-2 [3]) | inhibition at 72 h, 25 µM [4] | inhibition at 25 µM (U-87 MG) | inhibition at 25 µM (A2780 [5]) | inhibition at 25 µM (DU-145) | inhibition at 25 µM [6] | inhibition at 25 µM (MCF7 [7]) | inhibition at 25 µM (NCI-H460) | inhibition at 25 µM (HPAC) | inhibition at 25 µM (Capan-2) | inhibition at 72 h, 25 µM [8] | inhibition at 25 µM (BXPC-3 [9]) | inhibition at 25 µM (BE(2)-C [10]) | inhibition at 25 µM (MIA PaCa-2 [11]) | inhibition at 25 µM (HT-29 [12]) | inhibition at 25 µM (MCF7 [13]) | inhibition at 25 µM (PANC-1) | other results
CC(=O)Nc1ccc(S(=O)(=O)N2CCN(CCCn3cc(-c4ccc(F)cc4)nn3)CC2)cc1 | 22% | 38% | 28% | 35% | 41% | 16% | 50% | 35% | 67% | 27% | 18% | – | – | – | – | – | – | – | – | – | –
CCc1ccc(-c2cn(CCCN3CCN(S(=O)(=O)c4cccc(C(F)(F)F)c4)CC3)nn2)cc1 | – | – | – | – | – | – | – | – | – | – | – | 41% | 58% | 77% | 39% | 61% | 50% | 65% | 86% | 59% | inhibition at 25 µM (ASPC1): 60%; inhibition at 25 µM (A2780 [14]): 86%
Cc1ccc(-c2cn(CCCN3CCN(S(=O)(=O)c4ccccc4C(F)(F)F)CC3)nn2)cc1 | – | – | – | – | – | – | – | – | – | – | – | 41% | 42% | 61% | 11% | 35% | 38% | 86% | 79% | 48% | inhibition at 25 µM (ASPC1): 57%; inhibition at 25 µM (A2780 [14]): 75%
Cc1ccc(-c2cn(CCCN3CCN(S(=O)(=O)c4cccc(C(F)(F)F)c4)CC3)nn2)cc1 | – | – | – | – | – | – | – | – | – | – | – | 40% | 54% | 79% | 32% | 60% | 48% | 63% | 86% | 57% | inhibition at 25 µM (ASPC1): 60%; inhibition at 25 µM (A2780 [14]): 83%
CC(=O)Nc1ccc(S(=O)(=O)N2CCN(CCCn3cc(-c4ccc(C(F)(F)F)cc4)nn3)CC2)cc1 | 59% | 41% | 31% | 43% | 73% | 16% | 67% | 52% | 42% | 42% | 30% | – | – | – | – | – | – | – | – | – | –
CC(=O)Nc1ccc(S(=O)(=O)N2CCN(CCCn3cc(-c4ccc(Br)cc4)nn3)CC2)cc1 | 58% | 39% | 16% | 34% | 58% | 4% | 46% | 54% | 48% | 28% | 19% | – | – | – | – | – | – | – | – | – | –
O=S(=O)(c1cccc(C(F)(F)F)c1)N1CCN(CCCn2cc(-c3ccc(Br)cc3)nn2)CC1 | – | – | – | – | – | – | – | – | – | – | – | < 10% | 39% | 74% | 22% | 40% | 35% | 46% | 56% | 41% | inhibition at 25 µM (ASPC1): 53%; inhibition at 25 µM (A2780 [14]): 72%
O=S(=O)(c1ccccc1C(F)(F)F)N1CCN(CCCn2cc(-c3ccc(C(F)(F)F)cc3)nn2)CC1 | – | – | – | – | – | – | – | – | – | – | – | 29% | 42% | 64% | 19% | 62% | 45% | 69% | 75% | 54% | inhibition at 25 µM (ASPC1): 50%; inhibition at 25 µM (A2780 [14]): 80%
COc1cccc(-c2cn(CCCN3CCN(S(=O)(=O)c4ccc(C(C)=O)cc4)CC3)nn2)c1 | – | – | – | < 10% | – | – | – | – | – | – | – | – | – | – | – | – | – | – | – | – | inhibition at 25 µM (BXPC-3 [15]): 22.8%; inhibition at 72 h, 25 µM [16]: 30.1%
CC(=O)Nc1ccc(S(=O)(=O)N2CCN(CCCn3cc(-c4ccccc4)nn3)CC2)cc1 | 31% | 32% | 31% | 30% | 44% | 10% | 47% | 34% | 59% | 24% | 23% | – | – | – | – | – | – | – | – | – | –
CC(=O)Nc1ccc(S(=O)(=O)N2CCN(CCCn3cc(-c4cccc(Cl)c4)nn3)CC2)cc1 | 42% | 27% | 2% | 32% | 43% | 1% | 49% | 24% | 33% | 31% | 18% | – | – | – | – | – | – | – | – | – | –
CC(=O)Nc1ccc(S(=O)(=O)N2CCN(CCCn3cc(-c4ccc(C)cc4)nn3)CC2)cc1 | 46% | 36% | 40% | 38% | 67% | 22% | 57% | 61% | 72% | 42% | 34% | – | – | – | – | – | – | – | – | – | –
CCc1ccc(-c2cn(CCCN3CCN(S(=O)(=O)c4ccccc4C(F)(F)F)CC3)nn2)cc1 | – | – | – | – | – | – | – | – | – | – | – | 67% | 25% | 63% | 16% | 52% | 39% | 79% | 82% | 48% | inhibition at 25 µM (ASPC1): 59%; inhibition at 25 µM (A2780 [14]): 75%
COc1cccc(-c2cn(CCCN3CCN(S(=O)(=O)c4ccc(Cl)cc4)CC3)nn2)c1 | – | – | – | < 10% | – | – | – | – | – | – | – | – | – | – | – | – | – | – | – | – | inhibition at 25 µM (BXPC-3 [15]): 22.9%; inhibition at 72 h, 25 µM [16]: 54.3%
CC(=O)Nc1ccc(S(=O)(=O)N2CCN(CCCn3cc(-c4ccc([N+](=O)[O-])cc4)nn3)CC2)cc1 | 50% | 42% | 33% | 40% | 69% | 27% | 72% | 48% | 37% | 47% | 40% | – | – | – | – | – | – | – | – | – | –
CCc1ccc(-c2cn(CCCN3CCN(S(=O)(=O)c4ccc(NC(C)=O)cc4)CC3)nn2)cc1 | 64% | 36% | 16% | 38% | 67% | < 0% | 59% | 42% | 29% | 30% | 32% | – | – | – | – | – | – | – | – | – | –
COc1cccc(-c2cn(CCCN3CCN(S(=O)(=O)c4ccc(F)cc4)CC3)nn2)c1 | – | – | – | < 10% | – | – | – | – | – | – | – | – | – | – | – | – | – | – | – | – | inhibition at 25 µM (BXPC-3 [15]): 15.1%; inhibition at 72 h, 25 µM [16]: 40.8%
COc1cccc(-c2cn(CCCN3CCN(S(=O)(=O)c4ccc(C(C)C)cc4)CC3)nn2)c1 | – | – | – | 11.4% | – | – | – | – | – | – | – | – | – | – | – | – | – | – | – | – | inhibition at 25 µM (BXPC-3 [15]): < 10%; inhibition at 72 h, 25 µM [16]: 48.8%
COc1cccc(-c2cn(CCCN3CCN(S(=O)(=O)c4ccc(C(C)(C)C)cc4)CC3)nn2)c1 | – | – | – | < 10% | – | – | – | – | – | – | – | – | – | – | – | – | – | – | – | – | inhibition at 25 µM (BXPC-3 [15]): < 10%; inhibition at 72 h, 25 µM [16]: 38.2%
